This is a sample that favours compounds with a hit; in the whole collection about 2.5% have one here.
INS promoter inh: TRM-6 insulin promoter activity inhibition | TRM-6 cells (human fetal islet line), insulin promoter-eGFP reporter, imaging; reporter expression induced with tamoxifen | inhibition, % at 2 µM | 0.9% of 130,000 active | AID 1273;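 active = inhibition above the mean plus 3 SD, with well images judged a real hit on visual review, cut at about 60% in these data, passing the limit was not always enough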
NPY2 pot ag: potentiators or agonists of human neuropeptide Y receptor Y2; cells expressing NPY-Y2, potentiator/agonist read-out; activation, % at 3.6 µM; P49146; 0.45% of 220,000 active; in the data active = activation above about 27%;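 note: cells stimulated with NPY near EC25 plus isoproterenol at EC100; 0% = vehicle plus submaximal agonist and 100% = vehicle plus saturating agonist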
Target sequence (P49146 whole entry, looked up): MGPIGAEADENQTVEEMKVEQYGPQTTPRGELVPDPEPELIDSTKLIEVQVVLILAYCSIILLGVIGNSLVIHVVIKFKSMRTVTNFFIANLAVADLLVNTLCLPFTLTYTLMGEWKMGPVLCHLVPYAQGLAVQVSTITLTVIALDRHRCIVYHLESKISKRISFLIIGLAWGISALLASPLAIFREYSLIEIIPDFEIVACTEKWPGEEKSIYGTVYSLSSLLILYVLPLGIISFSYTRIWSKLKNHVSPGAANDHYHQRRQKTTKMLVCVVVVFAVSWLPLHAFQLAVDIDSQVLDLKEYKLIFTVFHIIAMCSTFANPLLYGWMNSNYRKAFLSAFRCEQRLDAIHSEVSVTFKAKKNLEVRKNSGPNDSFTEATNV
NPY-Y1 antag: blocks the human neuropeptide Y Y1 receptor | inhibition, % at 3.6 µM | AID 1040 | 1% of 200,000 active | P25929 | HEK293-CNG Y1 cells, membrane potential fluorescence; NPY at EC95, then isoproterenol;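 active = inhibition above the campaign mean inhibition of all tested compounds plus 3 SD, cut at about 20% in these data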;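 note: 0% = DMSO wells given NPY plus isoproterenol and 100% = isoproterenol alone without NPY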
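Material: HEK293 Y1/CNG channel cell line | Also added: NPY (25 nM), isoproterenol (1 µM), Ro 20-1724 (25 µM) | Compound: One concentration, 3.6 µM, in 0.4% DMSO | Schedule: 3 h dye uptake, 1 h room-temperature compound, 45 min post-isoproterenol | Signal: Membrane-potential fluorescent dye readout | Read-out: % inhibition of NPY effect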
NPY-Y2 antag: NPY-Y2 (human) receptor antagonism | NPY-Y2 expressing cells, antagonist mode | inhibition, % at 2.7 µM | AID 793 | P49146 | 0.99% of 140,000 active;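 note: 0% = vehicle with agonist challenge and 100% = reference antagonist with challenge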
NPY-Y1 PAM-ag: human NPY-Y1 potentiation or agonism, primary screen. NPY-Y1 expressing cells, potentiator/agonist activation. AID 1304. P25929. 0.37% of 220,000 active. activation, % at 3.6 µM; in the data active = activation above about 33%, passing the limit was not always enough;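 note: cells stimulated with NPY at EC10 then isoproterenol at EC100; 0% = low agonist plus stimulus and 100% = saturating agonist plus stimulus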
Insulin prom up: MIN6 insulin promoter up-regulation | AID 1625 | MIN6 insulin promoter-GFP reporter, high-content imaging; stronger effect = higher value | 0.3% of 190,000 active | z-score at 5 µM;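 active = z-score above 3 at 5 µM with at least 500 cells counted in the well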
NPY1 antag conf: human NPY-Y1 antagonism, confirmation | shares compounds with NPY-Y1 antag | HEK293-CNG NPY-Y1, membrane potential fluorescence, cAMP; NPY challenge against isoproterenol-raised cAMP | inhibition, % at 3.6 µM | 21% of 1,200 active | AID 1254; in the data active = inhibition above about 20%;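 note: 0% = vehicle with agonist plus stimulus and 100% = stimulus alone without agonist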
NPY2 antag ctr: human NPY-Y2 antagonism in NPY-Y1 counter-screen; inhibition, % at 3.6 µM; 28% of 1,200 active; HEK293 NPY-Y2 CNG membrane potential fluorescence; cells given NPY, then isoproterenol; shares compounds with NPY-Y1 antag;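 note: 0% = DMSO with agonist challenge and 100% = reference antagonist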
* hit, by the source's call; ? = inconclusive; . = no result shown. Cut-off read from the data, not from the text of the source, unless noted: active = inhibition above about 17%; inactive = the rest.

SMILES | INS promoter inh | NPY2 pot ag | NPY-Y1 antag | NPY-Y2 antag | NPY-Y1 PAM-ag | Insulin prom up | NPY1 antag conf | NPY2 antag ctr
CCOC(=O)C(C)(C)NS(=O)(=O)c1ccc(Cl)c([N+](=O)[O-])c1 | . | 22 | 1 | -3 | 37 | 0.05 | . | .
Cc1ccc(C(C)C)c(OCc2n[nH]c(=S)o2)c1 | -64 | -23 | 23* | . | -9 | 0.64 | 6 | 10
COc1cc(/C=N/NC(=O)c2ccncc2)ccc1OC(=O)c1ccccc1Cl | . | -6 | -9 | . | 7 | 0.58 | . | .
Cc1c2c(nc3c(C(=O)NC4CCCCC4C)cnn13)CCCC2 (configuration not stated) | . | -12 | 20* | 8 | -22 | -0.17 | 13 | 22*
Cc1ccc(C(O)P(=O)(OCc2ccccc2)c2ccc(N(C)C)cc2)cc1 (configuration not stated) | . | 4 | . | . | 6 | -0.11 | . | .
COc1ccc(CN(CC2CCCO2)C(=O)c2cc3ccccc3oc2=O)cc1 (configuration not stated) | -14 | 5 | 37* | . | 3 | -0.29 | 0 | 1
COC(=O)CNC(c1ccccc1)c1cc(Br)ccc1NS(=O)(=O)c1ccccc1 (configuration not stated) | . | -3 | 27* | 17 | -31 | -0.33 | -1 | 4
Cc1ccc(NC(=S)NCCN(C2CCCCC2)C2CCCC2)cc1 | . | -18 | 13 | . | -26 | -1.5 | . | .
Cc1ccc(-n2cccn2)c(CN2CCC(CO)(CCc3ccccc3)CC2)c1 | . | -15 | 45* | . | -29 | -1.1 | 20 | 19*
Clc1ccc(-c2cc(COc3ccccc3)on2)cc1 | . | 3 | 10 | . | -33 | 1.4 | . | .
CN(C)C(C)(C)C#CCC(c1ccccc1)c1ccccc1 | . | -1 | 16 | 10 | -12 | 0.21 | . | .
CCOC(=O)CSc1nc(-c2ccccc2)nc2ccc(F)cc12 | 27 | -16 | 23* | 13 | -13 | 2.8 | 10 | 10
CN(C)CCNC(=O)c1sc2cccc(F)c2c1Cl | . | -6 | 33* | . | -22 | -0.11 | 3 | 8
O=C(Nc1cccc(C(F)(F)F)c1)/C(=C/c1ccco1)NC(=O)c1cccs1 | . | -5 | 90* | 1 | 9 | -0.25 | -1 | -2
Cn1c2ccccc2c2cnn(CC(=O)O)c(=O)c21 | 50 | -40 | 26* | 12 | -48 | 0.27 | 7 | 7
N=c1n(Cc2ccccc2)c2ccccc2n1CC(O)c1ccccc1 (configuration not stated) | -27 | -14 | 28* | 16 | -24 | . | 9 | 16
Cc1cccc(C)c1OC1(c2ccccc2)OC(=O)c2ccccc21 (configuration not stated) | 19 | -20 | 22* | 11 | -10 | 0.61 | 6 | 7
O=C(COC(=O)CSc1ccc2ccccc2c1Br)NC1CC1 | . | -31 | 25* | . | -38 | 0.86 | 15 | 12
O=C(Nc1ncc2c(n1)-c1ccccc1CC2)c1ccc(Cl)cc1 | -64 | -20 | 10 | 6 | -47 | . | . | .
CCCCCCCCCCOC(=O)C[N+](C)(C)C/C=C(/C)Cl | -39 | -3 | 23* | 15 | -1 | -0.92 | 11 | 12
O=C(CC12CCC(CC1)C2)NCc1ccc2c(c1)OCO2 | -48 | -10 | 2 | 0 | -40 | . | . | .
Cc1cc(=O)n2nc(-c3ccc(C(F)(F)F)cc3)sc2n1 | 25 | 2 | 4 | 6 | -7 | . | . | .
O=C(O)CCNS(=O)(=O)c1ccc2c(c1)OCCCO2 | . | -13 | -3 | . | 1 | -0.4 | . | .
c1cc2ccc3ccc(CN4CCOCC4)c4ccc(c1)c2c34 | 41 | -1 | 8 | 3 | -20 | -0.55 | . | .
CC(C)(C)n1nnnc1C(c1cccnc1)N(Cc1ccccc1)Cc1cccs1 (configuration not stated) | -46 | -9 | 21* | 9 | 7 | -0.54 | 4 | 5
SMILES | INS promoter inh | NPY2 pot ag | NPY-Y1 antag | NPY-Y2 antag | NPY-Y1 PAM-ag | Insulin prom up | NPY1 antag conf | NPY2 antag ctr
CC(=O)NC(NC(=S)Nc1ccc(S(N)(=O)=O)cc1)C(Cl)(Cl)Cl (configuration not stated) | . | -5 | . | . | -2 | -0.3 | . | .
CCC(c1nnnn1C(C)(C)C)N1CCN(c2cc(Cl)ccc2C)CC1 (configuration not stated) | -58 | -24 | 25* | 11 | -18 | 0.62 | 14 | 14
CCC(C)(C)n1nnnc1C(c1ccc(C)cc1)N1CCSCC1 (configuration not stated) | -17 | -14 | 24* | 16 | 13 | -0.55 | 13 | 5
CCCn1c(SCC(=O)NCc2ccc(Cl)cc2)n[nH]c1=O | . | 4 | -1 | . | 13 | -0.44 | . | .
O=C(Cc1ccccc1)Nc1c2c(nn1-c1cccc(Cl)c1)CS(=O)(=O)C2 | -91 | -16 | 22* | 9 | -13 | -0.3 | 17 | 8
COc1cc(S(=O)(=O)n2nc(C)cc2C)c(OC)cc1Cl | 0 | -8 | 7 | 1 | -9 | . | . | .
O=C(O)c1cc(N/N=C/C(Cl)=C/c2ccccc2)ccc1Cl | . | 4 | 1 | . | 5 | -0.34 | . | .
Oc1ccccc1CNCCCNCc1ccccc1O | -32 | -16 | 30* | 10 | -70 | 0.49 | 12 | 17
S=c1[nH]nc(-c2ccc3ccccc3n2)o1 | -8 | -11 | 20* | 12 | -3 | -0.52 | 11 | 7
Cc1c(NC(=O)/C(C#N)=C/c2ccc(-c3cccc(Cl)c3)o2)c(=O)n(-c2ccccc2)n1C | . | 2 | 26* | 15 | 13 | -0.41 | 11 | 6
COC(/C=C/Nc1ccc(OC)cc1)=C(C#N)C#N | 19 | -5 | 40* | 0 | -8 | 0.45 | 1 | 0
O=Cc1c(N2CCSCC2)nc2ccccn2c1=O | . | 1 | . | . | 9 | 0.02 | . | .
COc1ccc(-n2cc(CNCCCn3ccnc3)c(-c3cccc(F)c3)n2)cc1 | . | -16 | 22* | . | -19 | -0.36 | 11 | 16
COC(=O)c1ccc(COC(=O)CNC(=O)c2ccc(-c3ccccc3)cc2)cc1 | -13 | -7 | 21* | 4 | -7 | -0.33 | -2 | 2
COc1cccc(/C=N/NC(=O)c2cnn(-c3ccccc3)c2N)c1 | . | -8 | . | . | -5 | -0.15 | . | .
COc1ccc(-n2c(-c3ccc(Cl)cc3)c[n+]3c2CCc2ccccc2-3)cc1 | 57 | -6 | 23* | . | -8 | ? | 24* | 11
O=C(CC1c2ccccc2Oc2ccccc21)Nc1ccccc1C(F)(F)F | . | 3 | 9 | 9 | -3 | 0.2 | . | .
CC(C)NC(=O)NC(=O)CN1C(=O)NC(Cc2c[nH]c3ccccc23)C1=O (configuration not stated) | 24 | 8 | 7 | . | 9 | -0.31 | . | .
CC(C)(C)n1nnnc1C(c1cccs1)N(Cc1ccccc1)Cc1cccnc1 (configuration not stated) | -20 | -22 | 26* | 3 | -11 | -0.37 | 9 | 3
CC(=O)Nc1cccc2c1C(=O)N(c1ccccc1OC(C)=O)C2=O | . | 6 | 2 | . | -9 | . | . | .

Source: PubChem (several laboratories)
